Data set [1] concerns Staphylococcus aureus. In words: Antibacterial activity against Staphylococcus aureus RN4220 NRS107 clinical isolate after 20 hrs by broth microdilution method. Format: functional. As to conditions: RN4220 NRS107, 20 h. The essentials: (§1)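 CLSI broth microdilution in cation-adjusted Mueller Hinton broth; compounds serially diluted, triplicate samples; 37 °C, 20 h. MIC read visually as lowest concentration with no visible growth; mean of triplicate determinations reported.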
(In general: In broth dilution the organism is exposed to a series of concentrations in liquid medium.)

Data set [2] in a line: Intrinsic clearance in human liver microsomes in absence of NADPH by LC-MS/MS method. Format: ADME, microsome. As to conditions: read-out: CLH. A general note: Liver microsomes are vesicles of endoplasmic reticulum, rich in cytochrome P450 enzymes.
Data set [3] has as its system Staphylococcus aureus. In words: Bactericidal activity against methicillin-resistant Staphylococcus aureus USA400 NRS123 clinical isolate assessed as disruption of bacterial membrane by measuring leakage of 280 nM absorbing material at 5 times MIC after 30 mins by spectrophotometric method. Format: functional.
Data set [4] concerns Staphylococcus aureus. In words: Antibacterial activity against methicillin-resistant Staphylococcus aureus USA100 NRS382 clinical isolate preincubated followed by bacterial subculturing for 2 weeks. Format: functional.
The test system of data set [5] is Staphylococcus aureus. Description: Antibacterial activity against methicillin-resistant Staphylococcus aureus USA100 NRS382 clinical isolate after 20 hrs by broth microdilution method. In kind it is functional. As to conditions: USA100 NRS382, 20 h. The procedure, abridged: as §1
In data set [6] the test system is HaCaT. In words: Cytotoxicity against human HaCaT cells up to 64 ug/ml after 2 hrs by MTS assay. In kind it is cell-based. The procedure, abridged: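 Keratinocytes grown in DMEM with 10% FBS at 37 °C, 5% CO2; exposed in triplicate to 8, 16, 32 and 64 µg/mL for 2 h. DMSO-matched controls. MTS added for 4 h, absorbance at 490 nm. Viability expressed as % of DMSO-treated cells (mean of triplicate ± SD); one-way ANOVA with Dunnett's test, P < 0.05.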
For orientation: Tetrazolium assays rely on reduction of a dye to a coloured formazan, in cell work by metabolically active cells.

Data set [7] concerns Staphylococcus aureus. Description: Bactericidal activity against methicillin-resistant Staphylococcus aureus USA400 infected in mouse J774 cells assessed as reduction in colony forming units at 16 ug/ml after 8 hrs by time kill assay relative to control. Further details: scale not given: the % may be the effect or the level left.
Data set [8] concerns Staphylococcus aureus. Description: Antibacterial activity against methicillin-resistant Staphylococcus aureus USA400 NRS123 clinical isolate preincubated followed by bacterial subculturing for 2 weeks. In kind it is functional.
Data set [9] is described as follows: Half life in naive Sprague-Dawley rat at 50 mg/kg ,po administered via gavage by LC-MS/MS method. Format: ADME, organism-based. As to conditions: in vivo. The procedure, abridged: (§2)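 Male naïve rats, three animals; single oral gavage dose in 5% ethanol, 45% PEG 400, 50% water. Blood drawn into EDTA-K2 tubes over 24 h post dose; plasma protein-precipitated with acetonitrile, parent quantified by LC/MS/MS.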

A short description of data set [10]: Terminal elimination rate constant in naive Sprague-Dawley rat at 50 mg/kg ,po administered via gavage by LC-MS/MS method. As to conditions: in vivo, read-out: LZ (converted). In kind it is ADME, organism-based. The essentials:
as §2

The values that follow come from ChEMBL document CHEMBL4014276, “Diphenylurea derivatives for combating methicillin- and vancomycin-resistant Staphylococcus aureus” (Eur J Med Chem, 2017).

Converted amounts (≈) assume the structure as drawn. The source made the active and inactive calls. The rule behind the calls is not given here.

What is called MIC is the least concentration at which growth counts as inhibited. A word on the half-life: it is how long it takes for the measured level to halve. As to `C/C(=N\NC(=N)N)c1ccc(NC(=O)Nc2ccc(OC3CCCCCC3)cc2)cc1`, the minimum inhibitory concentration (MIC) in data set [1] and in data set [5] was 2 µg/mL (≈ 4.73 µM) in each case. Moreover, the microsomal CLint in data set [2] came out at 42.9 µL/min/mg. For the same molecule, in data set [3], the outcome was inactive. The outcome in data set [4] and in [8] was Active. For the same molecule, the figures for the Activity result in [6] and in [7] were “Non-Toxic” and 35.7%, respectively. Besides, the half-life in [9] was 16 h. The k el in data set [10] was 1.25e-05 s⁻¹.
